# Measurements: ChEMBL document CHEMBL5260840 (J Med Chem, 2019)
# Legend:
# [1] = molecular target: T1, DDB1- and CUL4-associated factor 15/Bromodomain-containing protein 9 (Homo sapiens) (UniProt Q9H8M2+Q66K64); assay: PROTAC activity at DCAF15/BRD9 in human HeLa cells assessed as remaining BRD9 protein level at 1 uM incubated for 4 hrs by Western blot analysis relative to control; format: cell-based
# [2] = molecular target: T1, DDB1- and CUL4-associated factor 15/Bromodomain-containing protein 9 (Homo sapiens); assay: PROTAC activity at DCAF15/BRD9 in human HeLa cells assessed as remaining BRD9 protein level at 1 uM incubated for 16 hrs by Western blot analysis relative to control; format: cell-based
# [3] = molecular target: T2, DDB1- and CUL4-associated factor 15/Bromodomain-containing protein 7 (Homo sapiens) (UniProt Q9NPI1+Q66K64); assay: PROTAC activity at DCAF15/BRD7 in human HeLa cells assessed as remaining BRD7 protein level at 1 uM incubated for 4 hrs by Western blot analysis relative to control; format: cell-based
# [4] = molecular target: T2, DDB1- and CUL4-associated factor 15/Bromodomain-containing protein 7 (Homo sapiens); assay: PROTAC activity at DCAF15/BRD7 in human HeLa cells assessed as remaining BRD7 protein level at 1 uM incubated for 16 hrs by Western blot analysis relative to control; format: cell-based
# [5] = molecular target: T3, von Hippel-Lindau disease tumor suppressor/Bromodomain-containing protein 9 (Homo sapiens) (UniProt Q9H8M2+P40337); assay: PROTAC activity at VHL/BRD9 in human HeLa cells assessed as remaining BRD9 protein level at 1 uM incubated for 16 hrs by Western blot analysis relative to control; format: cell-based
# Summary of the method: (§1)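 HeLa cells treated with compound for the stated time before harvest; BRD9, BRD7 and β-actin detected by Western blot with β-actin loading control; band intensities quantified.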
# [6] = molecular target: T4, von Hippel-Lindau disease tumor suppressor/Bromodomain-containing protein 7 (Homo sapiens) (UniProt Q9NPI1+P40337); assay: PROTAC activity at VHL/BRD7 in human HeLa cells assessed as remaining BRD7 protein level at 1 uM incubated for 4 hrs by Western blot analysis relative to control; format: cell-based
# [7] = molecular target: T4, von Hippel-Lindau disease tumor suppressor/Bromodomain-containing protein 7 (Homo sapiens); assay: PROTAC activity at VHL/BRD7 in human HeLa cells assessed as remaining BRD7 protein level at 1 uM incubated for 16 hrs by Western blot analysis relative to control; format: cell-based
# [8] = molecular target: T4, von Hippel-Lindau disease tumor suppressor/Bromodomain-containing protein 7 (Homo sapiens); assay: PROTAC activity at VHL/BRD7 in human HeLa cells assessed as protein degradation at 1 uM incubated for 4 hrs by Western blot analysis relative to control; format: cell-based
# [9] = molecular target: T3, von Hippel-Lindau disease tumor suppressor/Bromodomain-containing protein 9 (Homo sapiens); assay: PROTAC activity at VHL/BRD9 in human HeLa cells assessed as protein degradation at 1 uM incubated for 4 hrs by Western blot analysis relative to control; format: cell-based; summary of the method: as §1
# [10] = molecular target: T4, von Hippel-Lindau disease tumor suppressor/Bromodomain-containing protein 7 (Homo sapiens); assay: PROTAC activity at VHL/BRD7 in human HeLa cells assessed as protein degradation at 1 uM incubated for 16 hrs by Western blot analysis relative to control; format: cell-based
# [11] = molecular target: T3, von Hippel-Lindau disease tumor suppressor/Bromodomain-containing protein 9 (Homo sapiens); assay: PROTAC activity at VHL/BRD9 in human HeLa cells assessed as protein degradation at 1 uM incubated for 16 hrs by Western blot analysis relative to control; format: cell-based; summary of the method: as §1
# [12] = molecular target: T5, Bromodomain-containing protein 9 (Homo sapiens) (UniProt Q9H8M2); assay: Binding affinity to 6His-tagged human BRD9 bromodomain (134 to 239 residues) expressed in Escherichia coli BL21 (DE3) cells assessed as change in enthalpy by ITC analysis
# T5 sequence (whole entry): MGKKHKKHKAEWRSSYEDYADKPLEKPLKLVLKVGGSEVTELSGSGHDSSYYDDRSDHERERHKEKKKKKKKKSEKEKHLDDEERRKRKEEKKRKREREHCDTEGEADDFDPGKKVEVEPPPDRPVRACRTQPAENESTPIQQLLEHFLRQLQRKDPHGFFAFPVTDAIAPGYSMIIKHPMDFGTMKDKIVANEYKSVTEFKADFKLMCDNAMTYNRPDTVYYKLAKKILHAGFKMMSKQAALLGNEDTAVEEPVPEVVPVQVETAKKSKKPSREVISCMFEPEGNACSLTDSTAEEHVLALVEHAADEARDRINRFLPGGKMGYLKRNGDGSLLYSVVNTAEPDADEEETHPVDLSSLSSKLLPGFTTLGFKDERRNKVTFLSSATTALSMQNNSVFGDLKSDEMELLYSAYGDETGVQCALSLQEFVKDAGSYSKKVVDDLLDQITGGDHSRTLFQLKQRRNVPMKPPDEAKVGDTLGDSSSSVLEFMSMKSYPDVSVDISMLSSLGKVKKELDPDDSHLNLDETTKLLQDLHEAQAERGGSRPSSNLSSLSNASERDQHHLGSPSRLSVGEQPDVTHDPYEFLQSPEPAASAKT
# [13] = molecular target: T5, Bromodomain-containing protein 9 (Homo sapiens); assay: Binding affinity to 6His-tagged human BRD9 bromodomain (134 to 239 residues) expressed in Escherichia coli BL21 (DE3) cells assessed as gibbs free energy change by ITC analysis
# [14] = molecular target: T5, Bromodomain-containing protein 9 (Homo sapiens); assay: Binding affinity to 6His-tagged human BRD9 bromodomain (134 to 239 residues) expressed in Escherichia coli BL21 (DE3) cells assessed as change in entropy by ITC analysis
# [15] = molecular target: T6, Von Hippel-Lindau disease tumor suppressor/Elongin B/Elongin C (Homo sapiens) (UniProt P40337+Q15370+Q15369); assay: Binding affinity to 6His-tagged human VHL/ElonginC/ElonginB expressed in Escherichia coli BL21 (DE3) cells assessed as change in enthalpy by ITC analysis
# [16] = molecular target: T6, Von Hippel-Lindau disease tumor suppressor/Elongin B/Elongin C (Homo sapiens); assay: Binding affinity to 6His-tagged human VHL/ElonginC/ElonginB expressed in Escherichia coli BL21 (DE3) cells assessed as change in entropy by ITC analysis
# [17] = molecular target: T6, Von Hippel-Lindau disease tumor suppressor/Elongin B/Elongin C (Homo sapiens); assay: Negative co-operative binding affinity to 6His-tagged human VHL/ElonginC/ElonginB expressed in Escherichia coli BL21 (DE3) cells assessed as change in enthalpy in the presence of BRD9-BD as complex with compound by ITC analysis
# [18] = molecular target: T6, Von Hippel-Lindau disease tumor suppressor/Elongin B/Elongin C (Homo sapiens); assay: Negative co-operative binding affinity to 6His-tagged human VHL/ElonginC/ElonginB expressed in Escherichia coli BL21 (DE3) cells assessed as change in entropy in the presence of BRD9-BD as complex with compound by ITC analysis
# [19] = molecular target: T6, Von Hippel-Lindau disease tumor suppressor/Elongin B/Elongin C (Homo sapiens); assay: Negative co-operative binding affinity to 6His-tagged human VHL/ElonginC/ElonginB expressed in Escherichia coli BL21 (DE3) cells assessed as total gibb's free energy change in the presence of BRD9-BD as complex with compound by ITC analysis
# [20] = molecular target: T6, Von Hippel-Lindau disease tumor suppressor/Elongin B/Elongin C (Homo sapiens); assay: Co-operative binding affinity to 6His-tagged human VHL/ElonginC/ElonginB expressed in Escherichia coli BL21 (DE3) cells assessed as maximal intensity in the presence of BRD9-BD as complex with compound incubated for 1 hrs by AlphaLISA proximity assay
# T4 sequence (P40337 whole entry, looked up): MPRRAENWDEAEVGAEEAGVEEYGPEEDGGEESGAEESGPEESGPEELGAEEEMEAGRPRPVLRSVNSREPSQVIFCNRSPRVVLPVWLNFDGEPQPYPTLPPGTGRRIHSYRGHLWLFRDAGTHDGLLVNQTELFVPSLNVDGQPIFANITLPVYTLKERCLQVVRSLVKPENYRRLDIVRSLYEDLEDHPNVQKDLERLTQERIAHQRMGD
# T4 sequence (Q9NPI1 whole entry, looked up): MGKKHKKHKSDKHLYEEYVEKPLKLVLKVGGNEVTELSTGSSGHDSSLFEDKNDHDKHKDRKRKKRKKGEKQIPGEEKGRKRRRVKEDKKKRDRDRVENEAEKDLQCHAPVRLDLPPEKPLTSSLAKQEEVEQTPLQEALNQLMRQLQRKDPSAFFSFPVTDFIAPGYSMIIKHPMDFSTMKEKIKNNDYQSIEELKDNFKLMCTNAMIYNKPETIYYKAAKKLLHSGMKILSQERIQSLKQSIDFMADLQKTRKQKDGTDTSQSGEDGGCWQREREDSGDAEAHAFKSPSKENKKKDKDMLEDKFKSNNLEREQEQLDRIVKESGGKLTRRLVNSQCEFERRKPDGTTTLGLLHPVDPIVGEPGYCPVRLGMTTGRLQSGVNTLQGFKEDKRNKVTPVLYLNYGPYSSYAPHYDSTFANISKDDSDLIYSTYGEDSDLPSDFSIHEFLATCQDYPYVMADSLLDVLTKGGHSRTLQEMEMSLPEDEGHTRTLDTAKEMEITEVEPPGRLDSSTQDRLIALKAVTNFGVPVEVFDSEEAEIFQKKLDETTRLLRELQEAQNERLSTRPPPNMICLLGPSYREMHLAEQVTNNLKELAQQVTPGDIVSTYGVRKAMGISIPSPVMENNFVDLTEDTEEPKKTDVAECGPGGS
# T3 sequence (P40337 whole entry, looked up, one chain of several): as the sequence (P40337 whole entry, looked up) above
# T6 sequence (P40337 whole entry, looked up): as above
# T6 sequence (Q15369 whole entry, looked up): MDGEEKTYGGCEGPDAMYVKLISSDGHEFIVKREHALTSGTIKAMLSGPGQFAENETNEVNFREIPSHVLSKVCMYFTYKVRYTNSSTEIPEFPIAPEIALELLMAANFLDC
# T6 sequence (Q15370 whole entry, looked up): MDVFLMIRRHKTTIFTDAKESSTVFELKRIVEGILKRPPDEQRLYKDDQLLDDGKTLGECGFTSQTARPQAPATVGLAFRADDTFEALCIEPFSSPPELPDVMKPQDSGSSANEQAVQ
# T1 sequence (Q66K64 whole entry, looked up, one chain of several): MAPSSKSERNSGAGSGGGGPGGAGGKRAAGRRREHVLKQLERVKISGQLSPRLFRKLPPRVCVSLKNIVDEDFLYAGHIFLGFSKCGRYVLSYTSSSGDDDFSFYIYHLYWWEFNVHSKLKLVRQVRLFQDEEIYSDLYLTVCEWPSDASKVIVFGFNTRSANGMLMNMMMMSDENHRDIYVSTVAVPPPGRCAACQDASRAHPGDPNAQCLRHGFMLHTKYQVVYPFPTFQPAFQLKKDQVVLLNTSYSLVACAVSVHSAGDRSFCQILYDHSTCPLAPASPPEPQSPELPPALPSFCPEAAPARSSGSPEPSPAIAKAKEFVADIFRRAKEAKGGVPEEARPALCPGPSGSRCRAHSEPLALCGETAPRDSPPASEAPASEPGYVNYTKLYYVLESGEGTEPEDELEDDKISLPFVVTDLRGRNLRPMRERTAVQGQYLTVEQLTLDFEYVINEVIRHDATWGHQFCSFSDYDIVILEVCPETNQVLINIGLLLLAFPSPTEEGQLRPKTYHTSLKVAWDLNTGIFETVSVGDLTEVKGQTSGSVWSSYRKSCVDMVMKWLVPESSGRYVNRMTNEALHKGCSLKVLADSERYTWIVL
# T2 sequence (Q66K64 whole entry, looked up): as the sequence (Q66K64 whole entry, looked up, one chain of several) above
# T2 sequence (Q9NPI1 whole entry, looked up): as the sequence (Q9NPI1 whole entry, looked up) above
Activity [1] [%],Activity [2] [%],Activity [3] [%],Activity [4] [%],Activity [5] [%],Activity [6] [%],Activity [7] [%],Activity [8] [%],Activity [9] [%],Activity [10] [%],Activity [11] [%],deltaH [12] [kcal/mol],deltaG [13] [kcal/mol],-TdeltaS [14] [kcal/mol],deltaH [15] [kcal/mol],-TdeltaS [16] [kcal/mol],deltaH [17] [kcal/mol],-TdeltaS [18] [kcal/mol],deltaG [19] [kcal/mol],Activity [20],Compound
126,86,81,86,,,,,,,,,,,,,,,,,COc1cc(-c2cn(C)c(=O)c3cnccc23)cc(OC)c1CN1CCN(CCOCCOCCOCCOCC(=O)NCc2ccc(S(=O)(=O)Nc3cccc4c(Cl)c[nH]c34)cc2)CC1
125,81,101,86,,,,,,,,,,,,,,,,,COc1cc(-c2cn(C)c(=O)c3cnccc23)cc(OC)c1CN1CCN(CCOCCOCC(=O)NCc2ccc(S(=O)(=O)Nc3cccc4c(Cl)c[nH]c34)cc2)CC1
,,,,70,68,83,20,20,30,30,-12.5,-10.7,1.8,-15.2,4.9,-6.4,-3.3,-20.4,1 10^6No_unit,COc1cc(-c2cn(C)c(=O)c3cnccc23)cc(OC)c1CN1CCN(CCOCCOCC(=O)N[C@H](C(=O)N2C[C@H](O)C[C@H]2C(=O)NCc2ccc(-c3scnc3C)cc2)C(C)(C)C)CC1
